Results: ChEMBL document CHEMBL1157592, “Design, synthesis and antimicrobial properties of non-hemolytic cationic alpha-cyclopeptoids” (Bioorg Med Chem, 2010)
Converted amounts (≈) assume the structure as drawn. The source made the active and inactive calls. The rule behind the calls is not given here. Square brackets hold non-standard residues; d marks the D form. Peptide text beside a SMILES is read from it. Nphe = O=C(O)CNCc1ccccc1; Nlys = NCCCCNCC(=O)O

Assays:
[1] = system: Cryptococcus neoformans; experiment: Antimicrobial activity against Cryptococcus neoformans L1 after 48 hrs by broth microdilution method; assay type: functional; settings: L1, 48 h
Summary of the method: (§1)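 Fungi grown on Sabouraud agar at 30 °C for 48 h, suspended in PBS, turbidity read at 600 nm and adjusted in RPMI-1640. Twofold serial dilutions made in RPMI-1640, inoculum ~5 × 10⁴ cells/mL, incubated 30 °C for 48 h. MIC is the lowest concentration giving complete inhibition of visible growth, following NCCLS broth microdilution guidelines.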

[2] = system: Escherichia coli; experiment: Antimicrobial activity against Escherichia coli ATCC 25922 after 18 hrs by broth microdilution method; assay type: functional; settings: ATCC 25922, 18 h
Summary of the method: (§2)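 Strains grown at 37 °C in Mueller–Hinton broth and tested in logarithmic phase. Twofold serial dilutions made in MH broth, inoculum ~2.5 × 10⁵ cells/mL, incubated overnight (18 h) at 37 °C. MIC is the lowest concentration giving complete inhibition of visible growth, following NCCLS broth microdilution guidelines.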

[3] = system: Salmonella typhimurium; experiment: Antimicrobial activity against Salmonella Typhimurium ATCC 14028 after 18 hrs by broth microdilution method; assay type: functional, Salmonella enterica subsp. enterica serovar Typhimurium; settings: Salmonella enterica, ATCC 14028, 18 h; summary of the method: as §2
[4] = system: Candida albicans; experiment: Antimicrobial activity against Candida albicans ATCC 90029 after 48 hrs by broth microdilution method; assay type: functional; settings: ATCC 90029, 48 h; summary of the method: as §1
[5] = system: Debaryomyces hansenii; experiment: Antimicrobial activity against Candida famata SA550 after 48 hrs by broth microdilution method; assay type: functional; settings: SA550, 48 h; summary of the method: as §1
[6] = system: Staphylococcus aureus; experiment: Antimicrobial activity against Staphylococcus aureus ATCC 25923 after 18 hrs by broth microdilution method; assay type: functional; settings: ATCC 25923, 18 h; summary of the method: as §2
[7] = system: Cryptococcus neoformans; experiment: Antimicrobial activity against Cryptococcus neoformans ATCC 90112 after 48 hrs by broth microdilution method; assay type: functional; settings: ATCC 90112, 48 h; summary of the method: as §1
[8] = system: Candida albicans; experiment: Antimicrobial activity against Candida albicans L21 after 48 hrs by broth microdilution method; assay type: functional; settings: L21, 48 h; summary of the method: as §1
[9] = system: Candida albicans; experiment: Membrane permeabilizing effect in Candida albicans ATCC 90029 assessed as propidium iodide uptake at 250 uM after 30 to 240 mins by flow cytometry; assay type: functional, organism-based
Summary of the method: (§3)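 Candida subcultured on Sabouraud agar, diluted in RPMI-1640 to 1 × 10⁵ cells/mL and incubated with peptoid at 30 °C for various times. Propidium iodide (final 10 µg/mL) added, 4 min at 30 °C, then flow cytometry with ≥10,000 events. Read-out is % PI-positive cells, background (no peptoid) subtracted; triplicates, mean ± SD.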

[10] = system: Escherichia coli; experiment: Membrane permeabilizing effect in Escherichia coli ATCC 25922 assessed as propidium iodide uptake at 250 uM after 180 mins by flow cytometry; assay type: functional, organism-based
Summary of the method: (§4)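 Log-phase bacteria at 1 × 10⁶ cells/mL in MH broth incubated with peptoid at 37 °C for various times. Propidium iodide (final 10 µg/mL) added, 4 min at 37 °C, then flow cytometry with ≥10,000 events. Read-out is % PI-positive cells, background (no peptoid) subtracted; triplicates, mean ± SD.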

[11] = system: Staphylococcus aureus; experiment: Membrane permeabilizing effect in Staphylococcus aureus ATCC 25923 assessed as propidium iodide uptake at 250 uM after 60 mins by flow cytometry; assay type: functional; summary of the method: as §4
[12] = Toxicity in human RBCs assessed as induction of hemolysis at 100 uM relative to untreated control; assay type: cell-based; settings: erythrocyte
Summary of the method: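 Erythrocytes taken from fresh human blood anticoagulated with citrate-dextrose. A 0.5% (v/v) suspension in 10 mM phosphate buffer pH 7.4 with 139 mM NaCl was incubated with 100 µM cyclopeptoid for 60 min at 37 °C. Reaction stopped with cold buffer, centrifuged at 10,000g for 1 min, and the supernatant collected.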

[13] = system: Candida albicans; experiment: Membrane permeabilizing effect in Candida albicans ATCC 90029 assessed as propidium iodide uptake at 100 uM after 120 mins by flow cytometry; assay type: functional, organism-based; summary of the method: as §3
[14] = system: Candida albicans; experiment: Membrane permeabilizing effect in Candida albicans ATCC 90029 assessed as propidium iodide uptake at 100 uM after 120 to 240 mins by flow cytometry; assay type: functional; summary of the method: as §3
[15] = Toxicity in human RBCs assessed as induction of hemolysis at 20 uM relative to untreated control; assay type: cell-based, Erythrocyte; settings: red blood cells (RBCs)

Row | MIC [1] [µM] | MIC [2] [µM] | MIC [3] [µM] | MIC [4] [µM] | MIC [5] [µM] | MIC [6] [µM] | MIC [7] [µM] | MIC [8] [µM] | SMILES | Activity [9] | Activity [10] | Activity [11] [%] | Activity [12] | Activity [13] | Activity [14] [%] | hemolysis at 20 µM [15] [%]
1 | 116 (≈ 98 µg/mL) | 465 (≈ 393 µg/mL) | 465 (≈ 393 µg/mL) | 465 (≈ 393 µg/mL) | – | 465 (≈ 393 µg/mL) | 232 (≈ 196 µg/mL) | 232 (≈ 196 µg/mL) | NCCCCN1CC(=O)N(Cc2ccccc2)CC(=O)N(Cc2ccccc2)CC(=O)N(CCCCN)CC(=O)N(Cc2ccccc2)CC(=O)N(Cc2ccccc2)CC1=O (cyclo([Nlys][Nphe][Nphe][Nlys][Nphe][Nphe])) | – | – | – | – | – | – | –
2 | 788 (≈ 680 µg/mL) | > 1000 | > 1000 | > 1000 | – | > 1000 | > 1000 | > 1000 | NCCCCN(CC(=O)N(CC(=O)N(CC(=O)N(CCCCN)CC(=O)N(CC(=O)O)Cc1ccccc1)Cc1ccccc1)Cc1ccccc1)C(=O)CNCc1ccccc1 (H-[Nphe][Nlys][Nphe][Nphe][Nlys][Nphe]-OH) | – | – | – | – | – | – | –
3 | 92 | 383 | > 766 | 184 | – | 383 | 184 | 184 | NCCCCN1CC(=O)N(CCOCc2ccccc2)CC(=O)N(CCCCN)CC(=O)N(CCOCc2ccccc2)CC(=O)N(CCCCN)CC(=O)N(CCOCc2ccccc2)CC1=O.O=C(O)C(F)(F)F.O=C(O)C(F)(F)F.O=C(O)C(F)(F)F | inactive | inactive | >40 | – | – | – | –
4 | > 1000 | > 1000 | > 1000 | 10 | 5 | > 1000 | > 1000 | 5 | NCCCCN1CC(=O)N(CCCCN)CC(=O)N(CCCCN)CC(=O)N(CCCCN)CC(=O)N(CCCCN)CC(=O)N(CCCCN)CC1=O.O=C(O)C(F)(F)F.O=C(O)C(F)(F)F.O=C(O)C(F)(F)F.O=C(O)C(F)(F)F.O=C(O)C(F)(F)F.O=C(O)C(F)(F)F | – | – | – | Non-toxic | – | – | –
5 | 99 | 786 | > 1000 | 12 | 12 | > 1000 | 47 | 12 | NCCCCN1CC(=O)N(Cc2ccccc2)CC(=O)N(CCCCN)CC(=O)N(CCCCN)CC(=O)N(Cc2ccccc2)CC(=O)N(CCCCN)CC1=O.O=C(O)C(F)(F)F.O=C(O)C(F)(F)F.O=C(O)C(F)(F)F.O=C(O)C(F)(F)F (cyclo([Nlys][Nlys][Nphe][Nlys][Nlys][Nphe])) | – | – | – | Non-toxic | Active | 50 | –
6 | > 1000 | > 1000 | > 1000 | > 1000 | – | > 1000 | > 1000 | > 1000 | O=C1CN(Cc2ccccc2)C(=O)CN(Cc2ccccc2)C(=O)CN(Cc2ccccc2)C(=O)CN(Cc2ccccc2)C(=O)CN(Cc2ccccc2)C(=O)CN1Cc1ccccc1 | – | – | – | – | – | – | –
7 | 90 (≈ 93.5 µg/mL) | 360 (≈ 374 µg/mL) | 720 (≈ 748 µg/mL) | 360 (≈ 374 µg/mL) | – | > 720 | 180 (≈ 187 µg/mL) | 360 (≈ 374 µg/mL) | NCCCCN(CC(=O)N(CCOCc1ccccc1)CC(=O)N(CCOCc1ccccc1)CC(=O)N(CCCCN)CC(=O)N(CCOCc1ccccc1)CC(=O)O)C(=O)CNCCOCc1ccccc1 | – | – | – | – | – | – | –

The next lines start with the compound.

Row | SMILES | MIC [1] [µM] | MIC [2] [µM] | MIC [3] [µM] | MIC [4] [µM] | MIC [5] [µM] | MIC [6] [µM] | MIC [7] [µM] | MIC [8] [µM] | Activity [9] | Activity [10] | Activity [11] [%] | Activity [12] | Activity [13] | Activity [14] [%] | hemolysis at 20 µM [15] [%]
8 | NCCCCNCC(=O)N(CCCCN)CC(=O)N(CCCCN)CC(=O)N(CCCCN)CC(=O)N(CCCCN)CC(=O)N(CCCCN)CC(=O)O | > 1000 | > 1000 | > 1000 | > 1000 | > 1000 | > 1000 | > 1000 | 500 (≈ 394 µg/mL) | – | – | – | – | – | – | –
9 | O=C1CN(CCOCc2ccccc2)C(=O)CN(CCOCc2ccccc2)C(=O)CN(CCOCc2ccccc2)C(=O)CN(CCOCc2ccccc2)C(=O)CN(CCOCc2ccccc2)C(=O)CN1CCOCc1ccccc1 | > 1000 | > 1000 | > 1000 | > 1000 | – | > 1000 | > 1000 | > 1000 | – | – | – | – | – | – | –
10 | NCCCCN1CC(=O)N(CCOCc2ccccc2)CC(=O)N(CCOCc2ccccc2)CC(=O)N(CCCCN)CC(=O)N(CCOCc2ccccc2)CC(=O)N(CCOCc2ccccc2)CC1=O | 98 (≈ 100 µg/mL) | 392 (≈ 400 µg/mL) | > 792 | 196 (≈ 200 µg/mL) | – | 392 (≈ 400 µg/mL) | 196 (≈ 200 µg/mL) | 196 (≈ 200 µg/mL) | – | – | – | – | – | – | –
11 | CC[C@H](C)[C@H](NC(=O)CN)C(=O)NCC(=O)N[C@@H](C)C(=O)N[C@H](C(=O)N[C@@H](CC(C)C)C(=O)N[C@@H](CCCCN)C(=O)N[C@H](C(=O)N[C@@H](CC(C)C)C(=O)N[C@H](C(=O)N[C@H](C(=O)NCC(=O)N[C@@H](CC(C)C)C(=O)N1CCC[C@H]1C(=O)N[C@@H](C)C(=O)N[C@@H](CC(C)C)C(=O)N[C@H](C(=O)N[C@@H](CO)C(=O)N[C@@H](Cc1c[nH]c2ccccc12)C(=O)N[C@H](C(=O)N[C@@H](CCCCN)C(=O)N[C@@H](CCCNC(=N)N)C(=O)N[C@@H](CCCCN)C(=O)N[C@@H](CCCNC(=N)N)C(=O)N[C@@H](CCC(N)=O)C(=O)N[C@@H](CCC(N)=O)C(N)=O)[C@@H](C)CC)[C@@H](C)CC)[C@@H](C)O)[C@@H](C)O)C(C)C)C(C)C [MELITTIN] | – | – | – | – | – | – | – | – | – | – | – | – | – | – | > 90
12 | NCCCCN(CC(=O)O)C(=O)CN(CCCCN)C(=O)CN(Cc1ccccc1)C(=O)CN(CCCCN)C(=O)CN(CCCCN)C(=O)CNCc1ccccc1 | > 1000 | > 1000 | > 1000 | > 1000 | > 1000 | > 1000 | > 1000 | > 1000 | – | – | – | – | – | – | –
